Several values for one entry are separate records, joined by “and”; a condition that tells them apart may be missing. Identical values can stand only once.
Key:
Format in all cases: toxicity, cell-based
[1] = test system: Fibroblast; assay: Multiplex assay against human fibroblast
How it was run: (§1)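 Imaging took place on a CQ1 microscope at 37°C and 5% CO2 once compound had been added to live cells stained at seeding with Hoechst33342, BioTracker Green Microtubule Cytoskeleton Dye, MitoTracker Red and Annexin V Alexa Fluor 680. CellPathfinder machine-learning gating classed cells as Hoechst high-intensity objects or normal cells, classed normal cells as having healthy, pyknosed or fragmented nuclei, and classed pyknosed cells as mitotic or apoptotic. Tubulin, mitochondrial-mass and membrane-permeability phenotypes are per cents of the healthy-nucleus cells.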

[2] = test system: U2OS; assay: Multiplex assay against U2OS; conditions: human; how it was run: as §1
[3] = test system: HEK-293T; assay: Multiplex assay against HEK293T; conditions: human; how it was run: as §1
[4] = 12 h, 1 µM, compound concentration 1 uM
[5] = 12 h, 10 µM, compound concentration 10 uM
[6] = 24 h, 1 µM, compound concentration 1 uM
[7] = 24 h, 10 µM, compound concentration 10 uM
[8] = 48 h, 1 µM, compound concentration 1 uM
[9] = 48 h, 10 µM, compound concentration 10 uM

CC(C)(C)c1ccc(S(=O)(=O)Nc2ccc(Cl)cc2C(=O)c2cc[n+]([O-])cc2)cc1 [VERCIRNON]
Population Apoptotic (%) [1, 4]: 63% and 50% | Population Fragmented Nuclei (%) [1, 4]: 19% and 27% | Population Healthy Nuclei (%) [1, 4]: 65% and 46% | Population Hoechst High Intensity Objects (%) [1, 4]: 2% and 7% | Population Membrane Permeable-Phenotype (%) [1, 4]: 1% and 6% | Population Mitochondria Different-Phenotype (%) [1, 4]: 3% and 1% | Population Mitotic Cells (%) [1, 4]: 36% and 50% | Population Normal (%) [1, 4]: 97% and 92% | Population Pyknosed Nuclei (%) [1, 4]: 15% and 25% | Population Tubulin-Different-Phenotype (%) [1, 4]: 20% and 41% | Total Cell Count [1, 4]: 148 and 152 | Population Apoptotic (%) [1, 5]: 59% and 48% | Population Fragmented Nuclei (%) [1, 5]: 14% and 30% | Population Healthy Nuclei (%) [1, 5]: 64% and 44% | Population Hoechst High Intensity Objects (%) [1, 5]: 3% and 5% | Population Membrane Permeable-Phenotype (%) [1, 5]: 3% and 8% | Population Mitochondria Different-Phenotype (%) [1, 5]: 1% and 10% | Population Mitotic Cells (%) [1, 5]: 40% and 51% | Population Normal (%) [1, 5]: 96% and 94% | Population Pyknosed Nuclei (%) [1, 5]: 21% and 25% | Population Tubulin-Different-Phenotype (%) [1, 5]: 46% and 66% | Total Cell Count [1, 5]: 107 and 114 | Population Apoptotic (%) [1, 6]: 55% and 54% | Population Fragmented Nuclei (%) [1, 6]: 23% and 25% | Population Healthy Nuclei (%) [1, 6]: 62% and 57% | Population Hoechst High Intensity Objects (%) [1, 6]: 0% and 7% | Population Membrane Permeable-Phenotype (%) [1, 6]: 4% and 7% | Population Mitochondria Different-Phenotype (%) [1, 6]: 1% | Population Mitotic Cells (%) [1, 6]: 45% | Population Normal (%) [1, 6]: 99% and 92% | Population Pyknosed Nuclei (%) [1, 6]: 14% and 16% | Population Tubulin-Different-Phenotype (%) [1, 6]: 27% and 40% | Total Cell Count [1, 6]: 141 and 142 | Population Apoptotic (%) [1, 7]: 66% and 41% | Population Fragmented Nuclei (%) [1, 7]: 16% and 32% | Population Healthy Nuclei (%) [1, 7]: 66% and 42% | Population Hoechst High Intensity Objects (%) [1, 7]: 1% and 0% | Population Mitochondria Different-Phenotype (%) [1, 7]: 2% and 9% | Population Mitotic Cells (%) [1, 7]: 33% and 58% | Population Normal (%) [1, 7]: 98% and 99% | Population Pyknosed Nuclei (%) [1, 7]: 16% and 24% | Population Tubulin-Different-Phenotype (%) [1, 7]: 40% and 82% | Total Cell Count [1, 7]: 114 and 120 | Population Apoptotic (%) [1, 8]: 61% and 62% | Population Fragmented Nuclei (%) [1, 8]: 29% and 32% | Population Healthy Nuclei (%) [1, 8]: 58% and 55% | Population Hoechst High Intensity Objects (%) [1, 8]: 1% and 6% | Population Membrane Permeable-Phenotype (%) [1, 8]: 1% and 6% | Population Mitochondria Different-Phenotype (%) [1, 8]: 1% and 9% | Population Mitotic Cells (%) [1, 8]: 38% and 37% | Population Normal (%) [1, 8]: 98% and 93% | Population Pyknosed Nuclei (%) [1, 8]: 12% and 11% | Population Tubulin-Different-Phenotype (%) [1, 8]: 25% and 37% | Total Cell Count [1, 8]: 151 and 145 | Population Apoptotic (%) [1, 9]: 62% and 46% | Population Fragmented Nuclei (%) [1, 9]: 22% and 42% | Population Healthy Nuclei (%) [1, 9]: 64% and 46% | Population Hoechst High Intensity Objects (%) [1, 9]: 2% and 4% | Population Mitochondria Different-Phenotype (%) [1, 9]: 0% and 12% | Population Mitotic Cells (%) [1, 9]: 37% and 53% | Population Normal (%) [1, 9]: 97% and 95% | Population Pyknosed Nuclei (%) [1, 9]: 13% and 11% | Population Tubulin-Different-Phenotype (%) [1, 9]: 38% and 72% | Total Cell Count [1, 9]: 120 and 122 | Population Apoptotic (%) [2, 4]: 77% and 100% | Population Fragmented Nuclei (%) [2, 4]: 28% and 15% | Population Healthy Nuclei (%) [2, 4]: 61% and 79% | Population Hoechst High Intensity Objects (%) [2, 4]: 1% and 0% | Population Membrane Permeable-Phenotype (%) [2, 4]: 8% | Population Mitochondria Different-Phenotype (%) [2, 4]: 5% and 4% | Population Mitotic Cells (%) [2, 4]: 22% and 0% | Population Normal (%) [2, 4]: 98% and 99% | Population Pyknosed Nuclei (%) [2, 4]: 10% and 5% | Population Tubulin-Different-Phenotype (%) [2, 4]: 4% and 3% | Total Cell Count [2, 4]: 307 and 156 | Population Apoptotic (%) [2, 5]: 77% and 50% | Population Fragmented Nuclei (%) [2, 5]: 24% and 21% | Population Healthy Nuclei (%) [2, 5]: 68% and 77% | Population Hoechst High Intensity Objects (%) [2, 5]: 1% and 0% | Population Mitochondria Different-Phenotype (%) [2, 5]: 2% | Population Mitotic Cells (%) [2, 5]: 22% and 50% | Population Normal (%) [2, 5]: 98% and 99% | Population Pyknosed Nuclei (%) [2, 5]: 6% and 1% | Total Cell Count [2, 5]: 266 and 123 | Population Apoptotic (%) [2, 6]: 89% and 92% | Population Fragmented Nuclei (%) [2, 6]: 25% and 18% | Population Healthy Nuclei (%) [2, 6]: 67% and 74% | Population Hoechst High Intensity Objects (%) [2, 6]: 1% and 0% | Population Membrane Permeable-Phenotype (%) [2, 6]: 8% and 2% | Population Mitochondria Different-Phenotype (%) [2, 6]: 5% and 4% | Population Mitotic Cells (%) [2, 6]: 10% and 7% | Population Normal (%) [2, 6]: 98% and 99% | Population Pyknosed Nuclei (%) [2, 6]: 7% | Population Tubulin-Different-Phenotype (%) [2, 6]: 4% and 2% | Total Cell Count [2, 6]: 357 and 183 | Population Apoptotic (%) [2, 7]: 76% and 71% | Population Fragmented Nuclei (%) [2, 7]: 21% and 22% | Population Healthy Nuclei (%) [2, 7]: 72% | Population Hoechst High Intensity Objects (%) [2, 7]: 2% and 1% | Population Mitochondria Different-Phenotype (%) [2, 7]: 1% | Population Mitotic Cells (%) [2, 7]: 23% and 28% | Population Normal (%) [2, 7]: 97% and 98% | Population Pyknosed Nuclei (%) [2, 7]: 5% and 4% | Total Cell Count [2, 7]: 297 and 160 | Population Apoptotic (%) [2, 8]: 82% and 84% | Population Fragmented Nuclei (%) [2, 8]: 19% and 15% | Population Healthy Nuclei (%) [2, 8]: 73% and 75% | Population Hoechst High Intensity Objects (%) [2, 8]: 3% and 4% | Population Membrane Permeable-Phenotype (%) [2, 8]: 5% and 7% | Population Mitochondria Different-Phenotype (%) [2, 8]: 3% and 2% | Population Mitotic Cells (%) [2, 8]: 17% and 15% | Population Normal (%) [2, 8]: 96% and 95% | Population Pyknosed Nuclei (%) [2, 8]: 6% and 9% | Population Tubulin-Different-Phenotype (%) [2, 8]: 4% and 2% | Total Cell Count [2, 8]: 515 and 296 | Population Apoptotic (%) [2, 9]: 79% and 77% | Population Fragmented Nuclei (%) [2, 9]: 18% and 26% | Population Healthy Nuclei (%) [2, 9]: 75% and 65% | Population Hoechst High Intensity Objects (%) [2, 9]: 1% and 2% | Population Membrane Permeable-Phenotype (%) [2, 9]: 2% and 8% | Population Mitochondria Different-Phenotype (%) [2, 9]: 1% and 5% | Population Mitotic Cells (%) [2, 9]: 20% and 22% | Population Normal (%) [2, 9]: 98% and 97% | Population Pyknosed Nuclei (%) [2, 9]: 5% and 8% | Population Tubulin-Different-Phenotype (%) [2, 9]: 1% and 11% | Total Cell Count [2, 9]: 414 and 215 | Population Apoptotic (%) [3, 4]: 32% and 52% | Population Fragmented Nuclei (%) [3, 4]: 10% and 5% | Population Healthy Nuclei (%) [3, 4]: 77% and 84% | Population Hoechst High Intensity Objects (%) [3, 4]: 7% | Population Membrane Permeable-Phenotype (%) [3, 4]: 0% | Population Mitochondria Different-Phenotype (%) [3, 4]: 33% and 51% | Population Mitotic Cells (%) [3, 4]: 68% and 47% | Population Normal (%) [3, 4]: 92% | Population Pyknosed Nuclei (%) [3, 4]: 12% and 10% | Population Tubulin-Different-Phenotype (%) [3, 4]: 21% and 22% | Total Cell Count [3, 4]: 428 and 424 | Population Apoptotic (%) [3, 5]: 30% and 39% | Population Fragmented Nuclei (%) [3, 5]: 6% and 4% | Population Healthy Nuclei (%) [3, 5]: 83% and 82% | Population Hoechst High Intensity Objects (%) [3, 5]: 6% and 5% | Population Membrane Permeable-Phenotype (%) [3, 5]: 0% and 1% | Population Mitochondria Different-Phenotype (%) [3, 5]: 35% and 51% | Population Mitotic Cells (%) [3, 5]: 69% and 60% | Population Normal (%) [3, 5]: 93% and 94% | Population Pyknosed Nuclei (%) [3, 5]: 10% and 13% | Population Tubulin-Different-Phenotype (%) [3, 5]: 37% and 27% | Total Cell Count [3, 5]: 451 and 344 | Population Apoptotic (%) [3, 6]: 41% and 28% | Population Fragmented Nuclei (%) [3, 6]: 8% | Population Healthy Nuclei (%) [3, 6]: 81% | Population Hoechst High Intensity Objects (%) [3, 6]: 6% and 5% | Population Membrane Permeable-Phenotype (%) [3, 6]: 0% | Population Mitochondria Different-Phenotype (%) [3, 6]: 21% and 32% | Population Mitotic Cells (%) [3, 6]: 58% and 71% | Population Normal (%) [3, 6]: 93% and 94% | Population Pyknosed Nuclei (%) [3, 6]: 9% | Population Tubulin-Different-Phenotype (%) [3, 6]: 15% and 16% | Total Cell Count [3, 6]: 522 and 521 | Population Apoptotic (%) [3, 7]: 22% and 28% | Population Fragmented Nuclei (%) [3, 7]: 10% and 7% | Population Healthy Nuclei (%) [3, 7]: 77% and 82% | Population Hoechst High Intensity Objects (%) [3, 7]: 3% and 5% | Population Membrane Permeable-Phenotype (%) [3, 7]: 1% and 0% | Population Mitochondria Different-Phenotype (%) [3, 7]: 15% and 31% | Population Mitotic Cells (%) [3, 7]: 77% and 71% | Population Normal (%) [3, 7]: 96% and 94% | Population Pyknosed Nuclei (%) [3, 7]: 12% and 9% | Population Tubulin-Different-Phenotype (%) [3, 7]: 20% and 23% | Total Cell Count [3, 7]: 594 and 437 | Population Apoptotic (%) [3, 8]: 28% and 32% | Population Fragmented Nuclei (%) [3, 8]: 16% and 14% | Population Healthy Nuclei (%) [3, 8]: 76% and 81% | Population Hoechst High Intensity Objects (%) [3, 8]: 2% | Population Membrane Permeable-Phenotype (%) [3, 8]: 0% and 2% | Population Mitochondria Different-Phenotype (%) [3, 8]: 16% and 14% | Population Mitotic Cells (%) [3, 8]: 71% and 67% | Population Normal (%) [3, 8]: 97% | Population Pyknosed Nuclei (%) [3, 8]: 7% and 4% | Population Tubulin-Different-Phenotype (%) [3, 8]: 13% and 12% | Total Cell Count [3, 8]: 834 and 877 | Population Apoptotic (%) [3, 9]: 21% and 25% | Population Fragmented Nuclei (%) [3, 9]: 13% and 12% | Population Healthy Nuclei (%) [3, 9]: 81% and 80% | Population Hoechst High Intensity Objects (%) [3, 9]: 3% and 2% | Population Membrane Permeable-Phenotype (%) [3, 9]: 2% and 1% | Population Mitochondria Different-Phenotype (%) [3, 9]: 12% and 18% | Population Mitotic Cells (%) [3, 9]: 78% and 75% | Population Normal (%) [3, 9]: 96% and 97% | Population Pyknosed Nuclei (%) [3, 9]: 5% and 7% | Population Tubulin-Different-Phenotype (%) [3, 9]: 14% and 15% | Total Cell Count [3, 9]: 929 and 586

Reference: ChEMBL document CHEMBL5724801, “EUbOPEN Chemogenomics Library - Multiplex” (2024)
